The values that follow come from ChEMBL document CHEMBL4219146, “Synthesis and Pharmacological Evaluation of Heterocyclic Carboxamides: Positive Allosteric Modulators of the M1 Muscarinic Acetylcholine Receptor with Weak Agonist Activity and Diverse Modulatory Profiles” (J Med Chem, 2018).

Activity calls are given as the source filed them. The rule behind the calls is not given here.

Experiment [1] addresses T1, Muscarinic acetylcholine receptor M1 (Homo sapiens) (UniProt P11229).
T1 sequence (whole entry): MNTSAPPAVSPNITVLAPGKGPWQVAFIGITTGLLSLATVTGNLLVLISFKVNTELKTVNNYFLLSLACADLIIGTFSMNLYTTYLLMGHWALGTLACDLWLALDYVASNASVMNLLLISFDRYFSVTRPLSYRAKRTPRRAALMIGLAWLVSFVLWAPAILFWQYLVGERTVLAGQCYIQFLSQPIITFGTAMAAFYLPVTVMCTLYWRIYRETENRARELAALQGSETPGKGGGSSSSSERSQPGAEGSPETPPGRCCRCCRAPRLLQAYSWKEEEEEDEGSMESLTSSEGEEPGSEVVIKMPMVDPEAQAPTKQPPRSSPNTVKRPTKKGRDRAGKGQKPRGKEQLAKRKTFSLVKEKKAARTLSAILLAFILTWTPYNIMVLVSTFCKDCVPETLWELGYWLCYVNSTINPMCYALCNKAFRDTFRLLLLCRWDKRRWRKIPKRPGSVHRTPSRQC
Put plainly: Intrinsic activity at human muscarinic acetylcholine receptor M1 expressed in flpIn-CHO cells assessed as induction of IP1 accumulation at 10 uM after 1 hr by HTRF assay relative to control. It counts as functional, cell-based. In outline: (§1)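 FlpIn CHO-hM1 cells, 25,000/well, seeded overnight, then preincubated 1 h at 37 °C in HEPES stimulation buffer with 50 mM LiCl, pH 7.4. ACh concentration-response curves run ± 10 µM modulator for 1 h at 37 °C. IP1 read by HTRF (665/620 nm) from lysates, interpolated from a standard curve and normalized to the ACh maximum. ∆pEC50 and ∆baseline taken versus ACh alone. ≥3 experiments, in duplicate.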

For experiment [2], the target named is T1, Muscarinic acetylcholine receptor M1 (Homo sapiens). Put plainly: Positive allosteric modulation of human muscarinic acetylcholine receptor M1 expressed in flpIn-CHO cells assessed as potentiation of acetylcholine-mediated IP1 accumulation at 10 uM measured after 1 hr by based HTRF assay relative to control. The format is functional, cell-based. The essentials:
as §1
(TR-FRET usually uses a lanthanide donor and a delayed reading to cut background.)

The target is the same in experiment [3]. Put plainly: Displacement of [3H]-NMS from human muscarinic acetylcholine receptor M1 […] after 5 hrs by liquid scintillation counting.
Experiment [4] has the same target. Put plainly: Allosteric agonist at human muscarinic acetylcholine receptor M1 expressed in CHO-NFAT cells assessed as induction of calcium mobilization after 4 mins by Fluo-4AM-based FLIPR assay. It counts as functional, cell-based. On the technique in general: Calcium assays in cells follow changes in intracellular calcium, usually with a dye or a luminescent sensor.

Experiment [5] shares this target. The experiment can be described thus: Displacement of [3H]-NMS from human muscarinic acetylcholine receptor M1 expressed in flpIn-CHO cell membranes after 5 hrs in presence of acetylcholine at EC20 by liquid scintillation counting. The essentials:
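Whole-cell binding in FlpIn CHO-hM1 cells, 50,000/well, plated overnight and PBS-washed. Modulator titrated with a fixed EC20 ACh plus 0.2 nM [3H]NMS for 5 h at room temperature in HEPES/NaCl/MgCl2 buffer, pH 7.4. 100 µM atropine defined nonspecific binding. Cells washed with ice-cold saline and counted by scintillation. Data fitted to the allosteric ternary complex model.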
(In a radioligand displacement assay an active substance lowers the binding of a labelled ligand.)

In experiment [6] the target is T2, Muscarinic acetylcholine receptor M1 (Homo sapiens, UniProt P11229).
T2 sequence (P11229 whole entry): T1 sequence (whole entry)
Put plainly: Allosteric agonist at human muscarinic acetylcholine receptor M1 expressed in CHO cells assessed as induction of calcium mobilization after 2.5 mins by Fluo-4AM-based FLIPR assay. The format is functional, cell-based.

For experiment [7], the target named is T2, Muscarinic acetylcholine receptor M1. Put plainly: Positive allosteric modulation of human muscarinic acetylcholine receptor M1 expressed in CHO cells assessed as potentiation of acetylcholine-induced calcium mobilization preincubated for 2.5 mins followed by acetylcholine addition measured after 1 min by Fluo-4AM-based FLIPR assay. It counts as functional, cell-based.

In the case of `Cn1cc(-c2ccc(Cn3cc(C(=O)NC4CCNCC4)c4ncccc43)cc2)cn1`, the Intrinsic activity entry in experiment [1] was “Active”.
Take `Cn1cc(-c2ccc(Cn3cc(C(=O)N4CCN(C(=O)OC(C)(C)C)CC4)c4ncccc43)cc2)cn1`: the result in experiment [2] was inactive.
On to `COc1ccc(Cn2cc(C(=O)O)c(=O)c3ccccc32)cc1`, for which the pKb – broadly, the negative decadic logarithm of the Kb, by convention in mol/L – in experiment [3] was determined as 5.48. Further, in experiment [4], the Intrinsic activity came to 2.09 and the log(IA) worked out at 0.32.
`Cn1cc(-c2ccc(Cn3cc(C(=O)NC4CCOCC4)c4ncccc43)cc2)cn1`: the Intrinsic activity entry in experiment [1] is “Active”.
Turning to `O=C(O)c1ccc(Cn2cc(C(=O)N[C@H]3CCCC[C@@H]3O)c3ncccc32)cc1`, the pKb in experiment [5] was 4.63. Besides, in experiment [1], the Intrinsic activity worked out at 2.88 and the log(IA) was 0.46.
As to `Cn1cc(-c2ccc(Cn3cc(C(=O)N4CCNCC4)c4ncccc43)cc2)cn1`, the Intrinsic activity result in experiment [1] was “Active”.
The same measure, in the same setting: the result for `Cn1cc(-c2ccc(Cn3cc(C(=O)NC4CCCCC4)c4ncccc43)cc2)cn1` reads “Active”.
For `Cn1cc(-c2ccc(Cn3cc(C(=O)N4CCCC4)c4ncccc43)cc2)cn1`, in experiment [1], the Intrinsic activity entry is “inactive”. The result in experiment [2] was Active.
For `Cn1cc(-c2ccc(Cn3cc(C(=O)N[C@H]4CCCC[C@@H]4O)c4c(F)cccc43)cc2)cn1`, in experiment [1], the Intrinsic activity result is “Active”. The result in experiment [2] was Active.
For `Cn1cc(-c2ccc(Cn3nc(C(=O)N[C@H]4CCCC[C@@H]4O)c4ccccc43)cc2)cn1`, the Intrinsic activity result in experiment [1] was “Active”. In addition, the result in experiment [2] was Active.
As for `Cn1cc(-c2ccc(Cn3cc(C(=O)N[C@H]4CCC[C@@H]4O)c4ncccc43)cc2)cn1`, the Intrinsic activity result in experiment [1] was “Active”.
Still for that read-out and setting: with `Cn1cc(-c2ccc(Cn3cc(C(=O)Nc4ccccc4)c4ncccc43)cc2)cn1` the figure was 73%.
The compound `Cc1cnc(C(=O)N[C@@H]2CCOC[C@H]2O)cc1Cc1ccc(-c2cscn2)cc1` came in with a pKb in experiment [3] of 6.2.
`CNC(=O)c1cn(Cc2ccc(-c3cnn(C)c3)cc2)c2cccnc12`: in experiment [2], the result was Active.
On to `Cn1cc(-c2ccc(Cn3ccc(C(=O)N[C@H]4CCCC[C@@H]4O)c3)cc2)cn1`, for which the negative logarithm of the Kb (pKb) in experiment [5] came to 4.19. In experiment [1], the Intrinsic activity stood at 3.31 and the log(IA) was found to be 0.52. In addition, the fold change (FC) in experiment [2] is 7.
With `Cn1cc(-c2ccc(Cn3cc(C(=O)N[C@@H]4CCCC[C@H]4O)c4c(F)cc(F)cc43)cn2)cn1`, the EC50 (commonly the concentration needed to bring the measured effect to its halfway point) in experiment [6] turned out to be 4800 nM; in experiment [7] it was 210 nM.
In experiment [3], `Cn1cc(-c2ccc(Cn3cc(C(=O)N[C@H]4CCCC[C@@H]4O)c4ncccc43)cc2)cn1` had a pKb of 5.92. For the same compound, in experiment [1], the Intrinsic activity is 22.9 and the log(IA) was 1.36. For the same compound, the result in experiment [2] was Active.
With `CCNC(=O)c1cn(Cc2ccc(-c3cnn(C)c3)cc2)c2cccnc12`, the pKb in experiment [5] came out at 4.61. Besides, in experiment [1], the Intrinsic activity was 3.63 and the log(IA) worked out at 0.56.
`CN(C)C(=O)c1cn(Cc2ccc(-c3cnn(C)c3)cc2)c2cccnc12`: the Intrinsic activity entry in experiment [1] was “inactive”. For the same compound, in experiment [2], the outcome was Active.
For the compound `Cn1cc(-c2ccc(Cn3cc(C(N)=O)c4ncccc43)cc2)cn1`, the result in experiment [2] was Active.
Take `Cn1cc(-c2ccc(Cn3cc(C(=O)N[C@H]4CCCC[C@@H]4O)c4ccccc43)cc2)cn1`: the Intrinsic activity result in experiment [1] was “Active”. Also, the result in experiment [2] was Active.
For `Cn1cc(-c2ccc(Cn3cc(C(=O)N4CCCCC4)c4ncccc43)cc2)cn1`, the Intrinsic activity result in experiment [1] is “inactive”. Moreover, in experiment [2], the result was inactive.
Regarding `Cn1cc(-c2ccc(Cn3cc(C(=O)N[C@H]4CCCO[C@@H]4O)c4ncccc43)cc2)cn1`, the Intrinsic activity entry in experiment [1] is “Active”.
As to `Cn1cc(-c2ccc(Cn3cc(C(=O)Nc4ccccc4O)c4ncccc43)cc2)cn1`, the Intrinsic activity in experiment [1] came out at 14%. In experiment [2], the result was inactive.
Turning to `CN(C(=O)c1cn(Cc2ccc(-c3cnn(C)c3)cc2)c2cccnc12)C1CCCCC1`, the pKb in experiment [5] was 4.91. In experiment [1], the Intrinsic activity turned out to be 0.57 and the log(IA) was -0.24.
Consider `Cn1cc(-c2ccc(Cn3cc(C(=O)N[C@H]4CCOC[C@@H]4O)c4ncccc43)cc2)cn1`, for which the Intrinsic activity result in experiment [1] was “Active”.
For the compound `CCN(CC)C(=O)c1cn(Cc2ccc(-c3cnn(C)c3)cc2)c2cccnc12`, the negative logarithm of the Kb (pKb) in experiment [5] came to 4.43. For the same compound, the Intrinsic activity in experiment [1] came out at 0.
As to `Cn1cc(-c2ccc(Cn3cc(C(=O)N[C@H]4CC[C@H](O)CC4)c4ncccc43)cc2)cn1`, the Intrinsic activity entry in experiment [1] is “Active”.
On the same count and under the same terms, with `Cn1cc(-c2ccc(Cn3cc(C(=O)NC4CCC(=O)CC4)c4ncccc43)cc2)cn1` the entry was “Active”.
`Cn1cc(-c2ccc(Cn3cc(C(=O)N[C@H]4CCCC[C@@H]4N)c4ncccc43)cc2)cn1`: the result in experiment [2] was Active.
For `Cn1cc(-c2ccc(Cn3cc(C(=O)N[C@H]4CCCC[C@@H]4O)c4c(Cl)cccc43)cc2)cn1`, the Intrinsic activity result in experiment [1] is “Active”. For the same compound, the outcome in experiment [2] was Active.
